# Laboratory results reported in the array DNA melting data of Ke et al. (doi:10.1101/2024.01.08.574731).
# Key:
# [1] = folding enthalpy; higher = less favourable; fluorescence melt of hairpins on a sequencing array, two-state fit; settings: sodium 0.088 M
# Outline: (§1)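 Hairpins were imaged by Cy3 fluorescence on a sequenced MiSeq flow cell with annealed Cy3 and quencher oligos, in 50 mM Na-HEPES pH 8.0, 25 mM NaCl, in 2.5 °C steps up to 60 °C. Bootstrapped two-state fits of normalised signals gave melting temperature and folding enthalpy. Four replicates were combined by inverse variance, and fitted temperatures were raised by 9.35 °C to match UV melts.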
# [2] = melting temperature; fluorescence melt of hairpins on a sequencing array, two-state fit, raised by 9.35 °C to match UV melts; settings: sodium 0.088 M
# Outline: as §1
Sequence,folding enthalpy [1] [kcal/mol],Tm [2] [°C]
GATCTTTTTAAGATC ((((((...)))))),-32.2,47.1
GCACTGCGAAAGCTCTGC (((..((....))..))),-17.4,35.8
GCGTACGAAAGTACCGC ((((((....))).))),-22.2,56.8
GCCGCGGGAAACCACGGC ((((.((....)).)))),-38.4,63.6
GTCACCGAAAGGTTTGAC ((((((....)))..))),-15.6,37.4
GCATCGGGAAACCAACGC ((.(.((....)).).)),-17.7,28.3
GTGAAGCGAAAGCTGCAC (((.(((....))).))),-35,61
GGATCTGGAAACAGGTCC (((.(((....))).))),-31.5,50.6
GGGTACGGAAACACACCC ((((..(....)..)))),-21.9,32.6
GGCTTTCGAAAGAAGGCC (((.(((....))).))),-40.9,56.7
GATCCCCATGGGATC ((((((...)))))),-37.5,63
AAAGTGAAAACTTT (((((....))))),-11.1,33
GCTCACGAAAGTGTAAGC ((((((....)))..))),-19,45.4
GGTAGCGAAAGCTGACC ((((((....))).))),-17.2,49.7
GAACCTGGAAACAGGTCC (.(((((....))))).),-15.9,40.9
GCAGTCCGAAAGGATGC (((.(((....)))))),-32.1,52.3
GCACCGGGAAACCAGCGC ((.(.((....)).).)),-20.7,37.4
GATCCGACATCGGATC ((((((....)))))),-46.8,55.8
GGATACGAAAGTAGATCC ((((((....)))..))),-17.9,34.7
GATCCGAACCGGATC ((((((...)))))),-40.2,57
GCGTGAGACGC ((((...)))),-18.8,51
TACCTGAAAAGGTA (((((....))))),-14.8,41.3
GTGGCCGAAAGGCATCAC ((((((....)))..))),-11.8,39.5
GATCGACAATTCGATC ((((((....)))))),-42.5,49.2

Sequence,folding enthalpy [1] [kcal/mol],Tm [2] [°C]
GCTCCCGAAAGGGACAGC ((((((....)))..))),-12.6,44.7
GATCGGCGTCCCGATC ((((((....)))))),-40.3,55.4
GATCTGCCGAAAGGCATC (((..(((....)))))),-6.41,24.6
GATCCGATCCGGATC ((((((...)))))),-33.7,58.5
GCCCACGAAAGTGCCGGC ((((((....)))..))),-16.1,46.6
GATCCCAAGAGGGATC ((((((....)))))),-33.9,60.8
GCGGAATTCCGC ((((....)))),-36.5,56.3
GACAAGGGAAACCTCGTC (((.(((....))).))),-22.6,34.5
GGCTCACGAAAGTGCGCC (((.(((....))).))),-50.9,58.4
GTACGGACGAAAGTCTAC (((..(((....)))))),-10.2,31
GCGGAGCGAAAGCAGCGC (((..((....))..))),-17.1,58
GATCAGGAGGCTGATC ((((((....)))))),-37.2,48.2
GCGTTTCCACGC ((((....)))),-22.6,53.5
GACATTCCGAAAGGAGTC (((..(((....)))))),-12.3,28.6
GATCATGAAATGATC ((((((...)))))),-40.9,58.9
GCAGAGCGAAAGCGCAGC ((.(.((....)).).)),-19.6,59.6
GCTTAGGAAACTAAGC ((((((....)))))),-31.7,52.7
GAGCGCGAAAGCGTCTC ((((((....))).))),-21.2,61.5
GCGTATTCACGC ((((....)))),-25.6,53
GCATTTACGAAAGTATGC (((..(((....)))))),-22.2,38
GATCAGGTTCTGATC ((((((...)))))),-34.1,50.5
GCGGCTATCCGC ((((....)))),-20.1,61.2
GAACTCGGAAACGAATTC (((.(((....))).))),-27.5,31.7
GATCCTAGAGAGGATC ((((((....)))))),-35.4,48

Sequence,folding enthalpy [1] [kcal/mol],Tm [2] [°C]
GCAAAGCGAAAGCCTGGC ((.(.((....)).).)),-8.7,35
GCGCCCGAAAGGGGACGC ((((((....)))..))),-19.6,62.2
GATCCCGTCGGGATC ((((((...)))))),-37.7,67.2
GTTAAACGAAAGTTAAAC (((.(((....))).))),-17.7,34.2
AAATCGAAAGATTT (((((....))))),-13.6,46.6
GCTTCGCGAAAGCGTAGC (((.(((....))).))),-42.6,55.7
GTGGACACGAAAGTGCAC (((..(((....)))))),-18.1,45
GTTTGCGAAAGCACAAAC ((((((....)))..))),-12.3,31.6
GACGAGGGAAACCTCATC ((.((((....)))).)),-20.3,31.2
GGTCAACGAAAGTTAACC (((.(((....))).))),-25,39.3
GATCTTACAAAGATC ((((((...)))))),-32.2,44.4
GCCTAGCGAAAGCCTGGC (((..((....))..))),-19.6,52.1
GTAAACGGAAACGTCTAC (((.(((....))).))),-21.2,29
GGCTCTGGAAACAGAGTC (.(((((....))))).),-35.7,52.8
GTAGCTGGAAACAGTTGC (.(.(((....))).).),-14.5,30.8
GCGAGAGGAAACTCTTGC ((.((((....)))).)),-37,50
GCGTACGGAAACGTACAC (.(((((....))))).),-15.1,42.8
CGCGGAAGTATCCGCG ((((((....)))))),-37.9,69
GTCATCTCGAAAGAGGAC (((..(((....)))))),-20.9,39.4
GTTCGCGAAAGCGATAAC ((((((....)))..))),-8.04,32.7
GTCATAGGAAACTATGAC (((((((....))))))),-39.3,55.9
GCGATTATCGC ((((...)))),-20.9,49
GCCACGGGAAACCACGGC (((..((....))..))),-34.4,46.5
GCTAACGAAAGTTTGAGC ((((((....)))..))),-15.6,32.6

Sequence,folding enthalpy [1] [kcal/mol],Tm [2] [°C]
GGCTGCGGAAACGCGGTC (.(.(((....))).).),-28.7,53.1
GGTAACGAAAGTTGAACC ((((((....)))..))),-14.2,30.1
GCAGTGCGAAAGCTCGGC ((.(.((....)).).)),-25.6,54.3
GCTCACGGAAACGCAAGC (((..((....))..))),-8.31,26.8
GATCCCCCCAGGGATC ((((((....)))))),-38.1,63.3
GTTGTCGAAAGACTCAAC ((((((....)))..))),-11.7,27.7
GTGCGTGGAAACACACAC (((.(((....))).))),-37.9,48.6
GCCCCGCGAAAGCGGCGC ((.((((....)))).)),-16.6,59.7
GTTCAGCGAAAGCTAAAC (((.(((....))).))),-21.6,37.8
GCTTAGCGAAAGCAGAGC (((..((....))..))),-19,50
GCCGGCGAAAGCCCAGGC ((((((....)))..))),-19.4,57.5
GCCTAGCGAAAGCGATGC ((.(.((....)).).)),-13.4,44.1
GGGGGCGAAAGCCTCCCC ((((((....)))..))),-11.5,61.4
GCGAGTGCTCGC ((((....)))),-26.2,52
GAAGACGAAAGTCTTC ((((((....)))))),-37.7,64.5
GCTAAGACGAAAGTCAGC (((..(((....)))))),-20.4,44.3
GTAGCCGAAAGGCGGTAC ((((((....)))..))),-9.4,41.2
GGATAGCGAAAGCTGTCC (((.(((....))).))),-42.1,59.3
GATCGCTAAAGCGATC ((((((....)))))),-27.7,67.1
CGTGCGGAAACGCTCACG ((((((....)))..))),-18.3,39.9
GATCTCGTGAGAGATC ((((((....)))))),-31,66.9
